Test results published in article PMC6045484 (ACS Omega, 2018).
Values after ≈ are worked out from the molar mass of the structure shown.

Tests used:
P. falciparum (W2) = test: in vitro antimalarial activity, plasmodial LDH; type: cell-based, Plasmodium falciparum; conditions: for IC50: Plasmodium falciparum, W2, 72 h, read-out: P. falciparum (W2) IC50, CQ-resistant W2 strain, 72 h
Method in brief: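 P. falciparum-infected erythrocytes (2% parasitemia, 2% hematocrit) in RPMI 1640 with 10% human serum and 60 μg/mL amikacin. Exposed to test compound dilutions for 72 h at 37 °C under 90% N2/5% O2/5% CO2. LDH measured with Malstat reagent (30 min, room temperature), then NBT/PES for 1 h in the dark, stopped with 5% acetic acid, read at 650 nm. IC50 from dose-response curves.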

[1] = system: multidrug-resistant P. yoelii nigeriensis; test: blood-schizontocidal activity against P. yoelii nigeriensis infection in mice; type: in vivo, Plasmodium yoelii nigeriensis; conditions: Swiss mice
Method in brief: (§1)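 Swiss mice of either sex (about 15–20 g, same age), six per group, inoculated intraperitoneally on day 0 with 1 × 10^7 infected erythrocytes from a donor mouse. Oral test compound at 100, 50, 25 or 10 mg/kg, CQ diphosphate (10 mg/kg/day × 4) or vehicle started 4 h later, on D0 to D+3. Giemsa tail-blood smears on D+4 and D+7. Curative: parasites eliminated, no relapse, all mice surviving to D+60.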

[2] = system: CQ-sensitive (CQS) and CQ-resistant (CQR) strains; conditions: strain not stated ref 11; cited from earlier work
P. falciparum (D6) = test: in vitro antimalarial activity, plasmodial LDH; type: cell-based, Plasmodium falciparum; conditions: for IC50: Plasmodium falciparum, D6, 72 h, read-out: P. falciparum (D6) IC50
[3] = system: P. berghei (sensitive strain); test: blood-schizontocidal activity against P. berghei infection in mice; type: in vivo, Plasmodium berghei; conditions: Swiss mice
Method in brief: as §1

C. krusei ATCC6258 = test: in vitro antifungal activity; type: cell-based, Candida krusei
Method in brief: (§2)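 Modified NCCLS broth method in Sabouraud dextrose. Inoculum set by OD630 to 1.5 × 10^3 CFU/mL. Test compound serially diluted in 20% DMSO/saline, duplicate wells, up to 20 μg/mL. Incubated 70–74 h at 35 °C; 530 nm read before and after. IC50 is 50% growth inhibition; MIC is no detectable growth. MFC from clear wells subcultured on agar. Amphotericin B control.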

C. albicans ATCC90028 = test: in vitro antifungal activity; type: cell-based, Candida albicans
Method in brief: as §2

MRSA (ATCC33591) = test: in vitro antibacterial activity; type: cell-based, methicillin-resistant Staphylococcus aureus
Method in brief: (§3)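 Test compound serially diluted in 20% DMSO/saline and plated in duplicate, up to 20 μg/mL. Inoculum in cation-adjusted Mueller–Hinton broth, pH 7.3, set by OD630 to 5 × 10^5 CFU/mL. Incubated 16–20 h at 35 °C; 530 nm read before and after. IC50 is 50% growth inhibition; MIC is no detectable growth. MBC from clear wells subcultured on agar. Ciprofloxacin control.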

[4] = system: M. intracellulare (ATCC23068); test: in vitro antibacterial activity, modified alamarBlue procedure; type: cell-based, Mycobacterium intracellulare
Method in brief: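 Modified alamarBlue microplate method. Test compound serially diluted in 20% DMSO/saline, duplicate wells, up to 20 μg/mL. Inoculum 2.0 × 10^6 CFU/mL in Middlebrook 7H9 with OADC, pH 7.3, containing 5% alamarBlue. Incubated 70–74 h at 37 °C, 10% CO2; fluorescence 544ex/590em read before and after. MIC: no blue-to-pink change. MBC by subculturing blue wells on agar. Ciprofloxacin control.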

[5] = system: SK-MEL, KB, BT-549, SK-OV-3, VERO and LLC-PK1 cells; test: cytotoxicity, neutral red uptake assay; type: cell-based, mammalian; conditions: highest test concentration 4760 ng/mL
Method in brief: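 Cells seeded at 25 000/well and allowed 24 h to reach confluence. Test compound was then added and incubated 48 h. Viable cells were counted by a modified neutral red uptake method. The panel was four human cancer lines and two noncancerous mammalian kidney lines. Doxorubicin served as positive control and DMSO as negative control.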

[6] = system: L. donovani promastigotes; test: in vitro antileishmanial activity, alamarBlue assay; type: cell-based, Leishmania donovani; conditions: 48 h
C. neoformans ATCC90113 = test: in vitro antifungal activity; type: cell-based, Cryptococcus neoformans
Method in brief: as §2

SA (ATCC29213) = test: in vitro antibacterial activity; type: cell-based; conditions: Staphylococcus aureus
Method in brief: as §3

C. glabrata ATCC90030 = test: in vitro antifungal activity; type: cell-based, Candida glabrata
Method in brief: as §2

A. fumigatus ATCC 90906 = test: in vitro antifungal activity; type: cell-based, Aspergillus fumigatus
Method in brief: as §2

[7] = methicillin-resistant S. aureus, highest test concentration 20 μg/mL
[8] = highest test concentration 20 μg/mL

## CCN(CC)CCCC(C)Nc1ccnc2cc(Cl)ccc12 (stereo not shown) [CQ, chloroquine, reference compound]
P. falciparum (W2)
  IC50: 0.14 µg/mL (≈ 0.438 µM)
[1]; 25 mg/kg/day × 4, oral
  P. yoelii nigeriensis blood-schizontocidal activity (mice cured/treated): inactive (0/6)
[1]; 50 mg/kg/day × 4, oral
  P. yoelii nigeriensis blood-schizontocidal activity (mice cured/treated): inactive (0/6)
[1]; 100 mg/kg/day × 4, oral
  P. yoelii nigeriensis blood-schizontocidal activity (mice cured/treated): inactive (0/6)
[2]
  in vitro antimalarial activity IC50: 0.113 µg/mL
P. falciparum (D6)
  IC50: 0.015 µg/mL (≈ 0.0469 µM)
[3]; 10 mg/kg/day × 4, oral
  P. berghei blood-schizontocidal activity (mice cured/treated): active (2/6)
[3]; 25 mg/kg/day × 4, oral
  P. berghei blood-schizontocidal activity (mice cured/treated): curative (6/6)
[3]; 50 mg/kg/day × 4, oral
  P. berghei blood-schizontocidal activity (mice cured/treated): curative (6/6)
[3]; 100 mg/kg/day × 4, oral
  P. berghei blood-schizontocidal activity (mice cured/treated): curative (6/6)

## COc1cc(NC(C)CCCN)c2nc(C(C)(C)C)ccc2c1 (stereo not shown) [2-tert-butylprimaquine]
[2]
  in vitro antimalarial activity IC50: 0.039 µg/mL

## CCCCCCCOc1c(OC)cc(NC(C)CCCN)c2nc(C(C)(C)C)ccc12 (stereo not shown) [compound 48, N^4-(2-tert-Butyl-5-(heptyloxy)-6-methoxyquinolin-8-yl)pentane-1,4-diamine]
P. falciparum (W2)
  IC50: 0.037 µg/mL (≈ 0.0861 µM)
[1]; 25 mg/kg/day × 4, oral
  P. yoelii nigeriensis blood-schizontocidal activity (mice cured/treated): inactive (0/6)
[1]; 50 mg/kg/day × 4, oral
  P. yoelii nigeriensis blood-schizontocidal activity (mice cured/treated): active (3/6)
[1]; 100 mg/kg/day × 4, oral
  P. yoelii nigeriensis blood-schizontocidal activity (mice cured/treated): active (4/6)
C. krusei ATCC6258
  C. krusei MFC: 5.00 µg/mL
  C. krusei MIC: 5.00 µg/mL
C. albicans ATCC90028
  C. albicans MFC: 10.00 µg/mL
  C. albicans MIC: 10.00 µg/mL
C. albicans ATCC90028; Candida albicans, ATCC90028, read-out: C. albicans IC50
  IC50: 4.93 µg/mL (≈ 11.5 µM)
C. albicans ATCC90028; Candida albicans, ATCC90028, read-out: C. albicans MIC
  MIC: 10 µg/mL (≈ 23.3 µM)
MRSA (ATCC33591); Staphylococcus aureus, ATCC33591|MRSA, read-out: MIC, MRSA
  MIC: 5 µg/mL (≈ 11.6 µM)
[4]; Mycobacterium intracellulare, ATCC23068, read-out: IC50 (concentration that affords 50% growth inhibition), M. intracellulare
  IC50: 3.72 µg/mL (≈ 8.66 µM)
[4]; Mycobacterium intracellulare, ATCC23068, read-out: MBC (minimum bactericidal concentration), M. intracellulare
  MBC: 5 µg/mL (≈ 11.6 µM)
[4]; Mycobacterium intracellulare, ATCC23068, read-out: MIC, M. intracellulare
  MIC: 5 µg/mL (≈ 11.6 µM)
P. falciparum (D6)
  IC50: 0.05 µg/mL (≈ 0.116 µM)
[5]
  cytotoxicity CTX: NC (NC, not cytotoxic up to 4760 ng/mL (4.76 μg/mL))
[6]; Leishmania donovani, read-out: L. donovani IC50, promastigotes, 48 h
  IC50: 5 µg/mL (≈ 11.6 µM)
[6]; Leishmania donovani, read-out: L. donovani IC90, promastigotes, 48 h
  IC90: > 40 µg/mL
C. neoformans ATCC90113; Cryptococcus neoformans, ATCC90113, read-out: C. neoformans IC50
  IC50: 2.07 µg/mL (≈ 4.82 µM)
C. neoformans ATCC90113; Cryptococcus neoformans, ATCC90113, read-out: C. neoformans MFC
  MFC: 2.5 µg/mL (≈ 5.82 µM)
C. neoformans ATCC90113; Cryptococcus neoformans, ATCC90113, read-out: C. neoformans MIC
  MIC: 2.5 µg/mL (≈ 5.82 µM)
[3]; 10 mg/kg/day × 4, oral
  P. berghei blood-schizontocidal activity (mice cured/treated): active (4/6)
[3]; 25 mg/kg/day × 4, oral
  P. berghei blood-schizontocidal activity (mice cured/treated): curative (6/6)
[3]; 50 mg/kg/day × 4, oral
  P. berghei blood-schizontocidal activity (mice cured/treated): curative (6/6)
[3]; 100 mg/kg/day × 4, oral
  P. berghei blood-schizontocidal activity (mice cured/treated): curative (6/6)
SA (ATCC29213); ATCC29213, read-out: IC50 (concentration that affords 50% growth inhibition), SA
  IC50: 2.77 µg/mL (≈ 6.45 µM)
SA (ATCC29213); ATCC29213, read-out: MBC (minimum bactericidal concentration), SA
  MBC: 20 µg/mL (≈ 46.5 µM)
SA (ATCC29213); ATCC29213, read-out: MIC, SA
  MIC: 5 µg/mL (≈ 11.6 µM)
C. glabrata ATCC90030
  C. glabrata MFC: 5.00 µg/mL
  C. glabrata MIC: 5.00 µg/mL
A. fumigatus ATCC 90906; Aspergillus fumigatus, ATCC90906, read-out: A. fumigatus IC50
  IC50: 6 µg/mL (≈ 14 µM)
A. fumigatus ATCC 90906; Aspergillus fumigatus, ATCC90906, read-out: A. fumigatus MFC
  MFC: > 20 µg/mL
A. fumigatus ATCC 90906; Aspergillus fumigatus, ATCC90906, read-out: A. fumigatus MIC
  MIC: > 20 µg/mL

## CCCCCCOc1c(OC)cc(NC(C)CCCNC(=O)C2CCCN2)c2nc(C(C)(C)C)ccc12 (stereo not shown) [compound 103, N-(4-(2-tert-Butyl-5-(hexyloxy)-6-methoxyquinolin-8-lamino)pentyl)pyrrolidine-2-carboxamide]
P. falciparum (W2); CQ-resistant W2 strain, 72 h
  P. falciparum (W2) IC50: 2.7 µg/mL
C. krusei ATCC6258
  C. krusei IC50: 8.76 µg/mL
  C. krusei MFC: 10.00 µg/mL
  C. krusei MIC: 10.00 µg/mL
C. albicans ATCC90028
  C. albicans IC50: 11.54 µg/mL
  C. albicans MFC: 20.00 µg/mL
  C. albicans MIC: 20.00 µg/mL
MRSA (ATCC33591); [7]
  IC50 (concentration that affords 50% growth inhibition), MRSA: 2.64 µg/mL (≈ 5.15 µM)
  MBC (minimum bactericidal concentration), MRSA: 20.00 µg/mL (≈ 39 µM)
  MIC, MRSA: 5.00 µg/mL (≈ 9.75 µM)
[4]; [8]
  IC50 (concentration that affords 50% growth inhibition), M. intracellulare: 5.94 µg/mL (≈ 11.6 µM)
  MBC (minimum bactericidal concentration), M. intracellulare: 10.00 µg/mL (≈ 19.5 µM)
  MIC, M. intracellulare: 10.00 µg/mL (≈ 19.5 µM)
P. falciparum (D6); CQ-sensitive D6 strain, 72 h
  P. falciparum (D6) IC50: 4 µg/mL
[5]
  cytotoxicity CTX: NC (NC, not cytotoxic up to 4760 ng/mL (4.76 μg/mL))
[6]; promastigotes
  L. donovani IC50: 4.0 µg/mL
  L. donovani IC90: 6.8 µg/mL
C. neoformans ATCC90113
  C. neoformans IC50: 1.49 µg/mL
  C. neoformans MFC: 2.50 µg/mL
  C. neoformans MIC: 2.50 µg/mL
SA (ATCC29213); [8]
  IC50 (concentration that affords 50% growth inhibition), SA: 2.89 µg/mL (≈ 5.64 µM)
  MBC (minimum bactericidal concentration), SA: 10.00 µg/mL (≈ 19.5 µM)
  MIC, SA: 5.00 µg/mL (≈ 9.75 µM)
C. glabrata ATCC90030
  C. glabrata IC50: 8.91 µg/mL
  C. glabrata MFC: 10.00 µg/mL
  C. glabrata MIC: 10.00 µg/mL
A. fumigatus ATCC 90906
  A. fumigatus IC50: NA (NA, no activity at the highest test concentration of 20 μg/mL)
  A. fumigatus MFC: NA (NA, no activity at the highest test concentration of 20 μg/mL)
  A. fumigatus MIC: NA (NA, no activity at the highest test concentration of 20 μg/mL)
